# Source: ChEMBL document CHEMBL4033721, “Design, synthesis and evaluation of indole-2-carboxamides with pan anti-mycobacterial activity” (Bioorg Med Chem, 2017)
# Experiments:
# [1] = system: Mycobacteroides abscessus; assay: Antimycobacterial activity against Mycobacterium abscessus ATCC 19977 after 8 days by resazurin microtiter based colorimetric assay; type: functional; conditions: ATCC 19977, 192 h
# Procedure, shortened: (§1)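 Resazurin microtiter plate MIC, read by visual scan for growth, in Mueller Hinton II broth. Strains include clinical isolates of M. abscessus complex, M. chelonae, M. avium, M. intracellulare, M. xenopi, P. aeruginosa PAO-1 and S. aureus ATCC 25923.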
# [2] = system: Mycobacteroides abscessus; assay: Antimycobacterial activity against Mycobacterium abscessus isolate DCI 21 after 8 days by resazurin microtiter based colorimetric assay; type: functional; conditions: isolate DCI 21, 192 h; procedure, shortened: as §1
# [3] = Antimycobacterial activity against Mycobacterium massiliense isolate CIP108297 after 8 days by resazurin microtiter based colorimetric assay; type: functional, Mycobacterium abscessus subsp. massiliense; conditions: Mycobacteroides abscessus, isolate CIP108297, 192 h; procedure, shortened: as §1
# [4] = Antimycobacterial activity against Mycobacterium massiliense isolate CRM0019 after 8 days by resazurin microtiter based colorimetric assay; type: functional, Mycobacterium abscessus subsp. massiliense; conditions: Mycobacteroides abscessus, isolate CRM0019, 192 h; procedure, shortened: as §1
# [5] = Antimycobacterial activity against Mycobacterium bolletii ATCC 14472 after 8 days by resazurin microtiter based colorimetric assay; type: functional; conditions: Mycobacteroides abscessus, ATCC 14472, 192 h; procedure, shortened: as §1
# Mycobacteroides chelonae = assay: Antimycobacterial activity against Mycobacterium chelonae ATCC 35752 after 8 days by resazurin microtiter based colorimetric assay; type: functional; conditions: ATCC 35752, 192 h; procedure, shortened: as §1
# [6] = system: Mycobacterium tuberculosis; assay: Antimycobacterial activity against Mycobacterium tuberculosis H37Rv MC2-6206 after 8 days by resazurin microtiter based colorimetric assay; type: functional; conditions: H37Rv MC2-6206, 192 h
# Procedure, shortened: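 MIC was measured by resazurin microtiter colorimetric assay with visual growth scoring. Medium was 7H9-ADC–0.05% tyloxapol with 0.2% casaminoacids, 48 µg/ml pantothenate and 50 µg/ml L-leucine.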
# [7] = system: Mycolicibacterium smegmatis; assay: Antimycobacterial activity against Mycobacterium smegmatis isolate MC2 155 after 8 days by resazurin microtiter based colorimetric assay; type: functional; conditions: str. MC2 155, 192 h
# Mycobacterium avium = assay: Antimycobacterial activity against Mycobacterium avium isolate 104 after 8 days by resazurin microtiter based colorimetric assay; type: functional; conditions: isolate 104, 192 h
# Procedure, shortened: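 M. avium 104 MICs were read by resazurin microtiter colorimetric assay in 96-well plates, with growth scored visually, in Mueller Hinton II medium.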
# [8] = system: Mycobacterium avium-intracellulare; assay: Antimycobacterial activity against Mycobacterium avium-intracellulare isolate 1956 after 8 days by resazurin microtiter based colorimetric assay; type: functional; conditions: isolate 1956, 192 h; procedure, shortened: as §1
# Mycobacterium xenopi = assay: Antimycobacterial activity against wild type Mycobacterium xenopi isolate 4042 after 8 days by resazurin microtiter based colorimetric assay; type: functional; conditions: isolate 4042, 192 h; procedure, shortened: as §1
# Pseudomonas aeruginosa = assay: Antibacterial activity against Pseudomonas aeruginosa PAO1 after 8 days by resazurin microtiter based colorimetric assay; type: functional; conditions: PAO1, 192 h; procedure, shortened: as §1
# Staphylococcus aureus = assay: Antibacterial activity against Staphylococcus aureus ATCC 25923 after 8 days by resazurin microtiter based colorimetric assay; type: functional; conditions: ATCC 25923, 192 h; procedure, shortened: as §1
# [9] = system: Mycobacteroides abscessus; assay: Bactericidal activity against Mycobacterium abscessus after 8 days by resazurin microtiter based colorimetric assay; type: functional
# Procedure, shortened: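 MBC90 found by subculturing from the MIC wells onto 7H11 agar. Value is the lowest concentration cutting CFU by 90% versus the inoculum.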
SMILES,MIC [1] [µg/mL],MIC [2] [µg/mL],MIC [3] [µg/mL],MIC [4] [µg/mL],MIC [5] [µg/mL],MIC (Mycobacteroides chelonae) [µg/mL],MIC [6] [µg/mL],MIC [7] [µg/mL],MIC (Mycobacterium avium) [µg/mL],MIC [8] [µg/mL],MIC (Mycobacterium xenopi) [µg/mL],MIC (Pseudomonas aeruginosa) [µg/mL],MIC (Staphylococcus aureus) [µg/mL],MBC90 [9] [µg/mL]
CCCCCCCCNC(=O)c1cc2c(C)cc(C)cc2[nH]1,> 32,> 32,> 32,> 32,> 32,> 32,> 20,2.5 to 5,> 32,> 32,> 32,–,–,–
Cc1cc(C)c2cc(C(=O)NCC34CC5CC(CC(C5)C3)C4)[nH]c2c1,> 32,> 32,> 32,> 32,> 32,> 32,0.16,> 20,> 32,> 32,1,–,–,–
Cc1cc(C)c2cc(C(=O)N[C@H]3CC[C@H](C)CC3)[nH]c2c1,≤ 0.06,≤ 0.06,≤ 0.06,≤ 0.06,≤ 0.06,≤ 0.06,0.31,> 20,> 32,> 32,0.25 to 1,–,–,–
Cc1cc(C)c2cc(C(=O)NC3CCCCC3)[nH]c2c1,0.5,0.25,0.25,0.25,0.25,0.25,0.625,2.5,> 32,> 32,1 to 2,–,–,–
CC1CCC(NC(=O)c2cc3ccccc3[nH]2)CC1 (mixture of isomers),> 32,> 32,16,16,16,16,5,12.5,> 32,> 32,16,–,–,–
CC(NC(=O)c1cc2ccccc2[nH]1)C12CC3CC(CC(C3)C1)C2 (configuration not stated),16,16,8,8,16,2,> 5,> 20,> 32,32,8,–,–,–
CCC12CC3CC(C1)CC(NC(=O)c1cc4ccccc4[nH]1)(C3)C2,> 32,> 32,> 32,> 32,> 32,> 32,1.25,> 20,> 32,> 32,1 to 2,–,–,–
Cc1cc(C)c2cc(C(=O)NC(C)C34CC5CC(CC(C5)C3)C4)[nH]c2c1 (configuration not stated),16,> 32,8,8,16,16,0.31,> 20,> 32,> 32,> 32,–,–,–
Cc1cc(C)c2cc(C(=O)NC34CC5CC(CC(C5)C3)C4)[nH]c2c1,> 32,32,> 32,> 32,> 32,> 32,0.0195,1.25 to 2.5,> 32,> 32,> 32,–,–,–
O=C(NC1C2CC3CC(C2)CC1C3)c1cc2ccccc2[nH]1 (configuration not stated),> 32,> 32,> 32,32,32,> 32,0.39,> 25,> 32,> 32,2,–,–,–
Cc1cc(C)c2cc(C(=O)NC3CCCCCC3)[nH]c2c1,≤ 0.06,≤ 0.06,≤ 0.06,≤ 0.06,≤ 0.06,≤ 0.06,0.08,0.625,2,4,0.06 to 0.12,> 160,> 160,0.015
CCC12CC3CC(C1)CC(NC(=O)c1cc4c(C)cc(C)cc4[nH]1)(C3)C2,> 32,> 32,> 32,> 32,> 32,> 32,0.039,> 20,> 32,> 32,> 32,–,–,–
Cc1cc(C)c2cc(C(=O)NC3CCCC3)[nH]c2c1,4,4,8,8,2,2,2.5,5,> 32,> 32,8 to 16,–,–,–
Cc1cc(C)c2cc(C(=O)NC3C4CC5CC(C4)CC3C5)[nH]c2c1 (configuration not stated),> 32,> 32,> 32,> 32,> 32,> 32,0.04,> 20,> 32,> 32,0.5 to 1,–,–,–
O=C(NCC12CC3CC(CC(C3)C1)C2)c1cc2ccccc2[nH]1,2,2,2,> 32,2,1,> 5,> 20,> 32,> 32,4,–,–,–
Cc1cc(C)c2cc(C(=O)NC3CCC(C)CC3)[nH]c2c1 (mixture of isomers),≤ 0.06,≤ 0.06,≤ 0.06,≤ 0.06,≤ 0.06,≤ 0.06,0.31,> 20,> 32,> 32,0.5 to 1,> 160,> 160,0.03
